According to the M2OR odorant receptor database:

Assays:
Conditions in all cases: stereoisomer not certain
O10H2 = tested on: O10H2
In short: (§1)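 Values were gathered from published papers (main text and supplementary material), with extra details requested from the original authors when needed, and checked for typos and inconsistencies. Each receptor–molecule pair is called responsive (active) if the original authors judged the measured signal statistically different from baseline, and non-responsive (inactive) otherwise. Assay methods varied by source, often transient mammalian cell-line luciferase assays. Recorded details include cell line, G-protein, co-transfected protein and tags.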

O10G7 I28V = tested on: O10G7 I28V
In short: as §1

O10H3 R54H = tested on: O10H3 R54H
In short: as §1

O10H4 I50V = tested on: O10H4 I50V
In short: as §1

O10H5 S268Y = tested on: O10H5 S268Y
In short: as §1

O10J1 M62I I103M = tested on: O10J1 M62I I103M
In short: as §1

O10J1 M62I = tested on: O10J1 M62I
In short: as §1

O10J3 Q235R E319G = tested on: O10J3 Q235R E319G
In short: as §1

O10P1 R195K = tested on: O10P1 R195K
In short: as §1

O10Q1 E12D = tested on: O10Q1 E12D
In short: as §1

Measured: odorant receptor agonist call

Sequence of O10H2 (as listed by the source): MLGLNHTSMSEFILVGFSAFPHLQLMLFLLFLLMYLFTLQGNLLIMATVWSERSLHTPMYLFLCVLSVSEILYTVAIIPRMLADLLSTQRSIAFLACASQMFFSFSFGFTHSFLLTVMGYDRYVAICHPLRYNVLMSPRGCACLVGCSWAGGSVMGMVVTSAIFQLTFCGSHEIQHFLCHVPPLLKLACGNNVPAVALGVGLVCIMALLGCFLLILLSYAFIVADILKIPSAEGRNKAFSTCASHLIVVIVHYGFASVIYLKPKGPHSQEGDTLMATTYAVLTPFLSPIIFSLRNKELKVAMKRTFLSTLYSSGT
Sequence of O10H3 R54H (as listed by the source, stated change not applied): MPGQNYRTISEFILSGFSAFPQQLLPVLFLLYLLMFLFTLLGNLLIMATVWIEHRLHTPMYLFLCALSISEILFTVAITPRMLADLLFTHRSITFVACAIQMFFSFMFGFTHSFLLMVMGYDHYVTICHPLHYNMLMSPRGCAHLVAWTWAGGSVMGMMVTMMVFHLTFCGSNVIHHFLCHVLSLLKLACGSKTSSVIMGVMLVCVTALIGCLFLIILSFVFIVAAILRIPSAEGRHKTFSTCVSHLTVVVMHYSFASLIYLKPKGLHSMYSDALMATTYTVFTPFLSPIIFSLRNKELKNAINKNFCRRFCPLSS
Sequence of O10Q1 E12D (as listed by the source, stated change not applied): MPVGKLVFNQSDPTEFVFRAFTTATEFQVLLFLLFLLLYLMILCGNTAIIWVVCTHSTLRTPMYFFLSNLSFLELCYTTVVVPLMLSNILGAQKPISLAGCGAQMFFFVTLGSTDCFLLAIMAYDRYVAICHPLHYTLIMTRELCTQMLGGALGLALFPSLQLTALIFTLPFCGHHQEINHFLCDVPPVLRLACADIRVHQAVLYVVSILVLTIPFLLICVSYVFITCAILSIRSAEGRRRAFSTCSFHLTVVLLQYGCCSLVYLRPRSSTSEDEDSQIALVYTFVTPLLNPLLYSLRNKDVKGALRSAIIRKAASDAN
Sequence of O10H5 S268Y (as listed by the source, stated change not applied): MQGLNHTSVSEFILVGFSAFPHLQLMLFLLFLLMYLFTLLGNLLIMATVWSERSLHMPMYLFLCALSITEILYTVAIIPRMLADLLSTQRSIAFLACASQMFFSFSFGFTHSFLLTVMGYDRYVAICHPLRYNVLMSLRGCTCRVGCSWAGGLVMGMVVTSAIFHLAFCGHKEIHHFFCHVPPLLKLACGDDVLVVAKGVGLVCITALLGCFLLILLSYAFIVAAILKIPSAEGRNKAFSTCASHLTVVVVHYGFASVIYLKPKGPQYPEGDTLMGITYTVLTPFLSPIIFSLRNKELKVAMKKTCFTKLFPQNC
Sequence of O10J1 M62I (as listed by the source, stated change not applied): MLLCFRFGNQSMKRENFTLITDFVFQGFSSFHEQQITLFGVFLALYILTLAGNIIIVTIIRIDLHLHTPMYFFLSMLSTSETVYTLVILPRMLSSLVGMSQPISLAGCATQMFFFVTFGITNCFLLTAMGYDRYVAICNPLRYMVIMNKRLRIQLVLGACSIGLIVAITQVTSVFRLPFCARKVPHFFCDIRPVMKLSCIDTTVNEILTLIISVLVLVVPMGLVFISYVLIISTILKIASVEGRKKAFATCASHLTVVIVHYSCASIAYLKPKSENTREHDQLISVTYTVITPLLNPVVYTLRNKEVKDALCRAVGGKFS
Sequence of O10G7 I28V (as listed by the source, stated change not applied): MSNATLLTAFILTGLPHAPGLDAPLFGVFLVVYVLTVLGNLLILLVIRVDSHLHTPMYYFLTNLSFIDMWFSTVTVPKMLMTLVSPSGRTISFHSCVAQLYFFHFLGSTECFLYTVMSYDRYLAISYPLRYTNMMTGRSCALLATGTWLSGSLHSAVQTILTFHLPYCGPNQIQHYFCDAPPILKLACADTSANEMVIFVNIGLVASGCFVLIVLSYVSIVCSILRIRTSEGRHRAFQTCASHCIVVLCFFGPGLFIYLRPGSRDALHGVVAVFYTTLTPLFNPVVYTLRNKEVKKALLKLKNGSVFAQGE
Sequence of O10H4 I50V (as listed by the source, stated change not applied): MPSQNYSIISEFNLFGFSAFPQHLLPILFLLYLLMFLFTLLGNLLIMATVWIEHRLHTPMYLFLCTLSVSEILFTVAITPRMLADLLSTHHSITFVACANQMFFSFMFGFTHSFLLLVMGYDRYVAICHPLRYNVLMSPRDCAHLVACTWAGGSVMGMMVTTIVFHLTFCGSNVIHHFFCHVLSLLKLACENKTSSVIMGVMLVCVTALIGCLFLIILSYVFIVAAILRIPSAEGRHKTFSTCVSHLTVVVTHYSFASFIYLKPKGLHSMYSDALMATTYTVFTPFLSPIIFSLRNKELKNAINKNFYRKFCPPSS
Sequence of O10P1 R195K (as listed by the source, stated change not applied): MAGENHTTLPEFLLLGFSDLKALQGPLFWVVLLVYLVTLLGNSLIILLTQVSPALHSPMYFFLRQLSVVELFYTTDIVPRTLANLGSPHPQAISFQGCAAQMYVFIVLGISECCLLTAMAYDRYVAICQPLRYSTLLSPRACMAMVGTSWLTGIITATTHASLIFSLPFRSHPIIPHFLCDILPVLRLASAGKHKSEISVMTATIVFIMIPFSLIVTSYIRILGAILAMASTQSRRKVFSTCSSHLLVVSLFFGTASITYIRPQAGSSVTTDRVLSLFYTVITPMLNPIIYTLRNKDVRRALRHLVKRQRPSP

O=CC=Cc1ccccc1
active: O10H2

C=CCOC(=O)Cc1ccccc1
inactive: O10G7 I28V | O10H2 | O10H3 R54H | O10H4 I50V | O10H5 S268Y | O10J1 M62I I103M | O10J1 M62I | O10J3 Q235R E319G | O10P1 R195K | O10Q1 E12D
